ChEMBL document CHEMBL1759925, “Rapidly photoactivatable ATP probes for specific labeling of tropomyosin within the actomyosin protein complex” (Bioorg Med Chem Lett, 2011)
Calls of active or inactive are those of the source.

Tests used:
Gallus gallus [1] = species on record: Gallus gallus; test: Binding affinity to chicken skeletal muscle tropomyosin within actomyosin protein complex at 125 uM after 1 hr followed by 10 mins irradiation with UVA by chemiluminescent assay using avidin-horseradish peroxidase conjugate; type: tissue-based; conditions: Muscle tissue
Procedure, shortened: (§1)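 Actomyosin (3.9 µg) was incubated for 1 h with photoaffinity ATP probe in 30 mM Tris–HCl (pH 7.2), 5 mM MgCl₂ and 1 mM EGTA, then irradiated with 360 nm light. Photoproducts were resolved on 10% SDS–PAGE, transferred to PVDF, and labeled proteins visualized by chemiluminescence using avidin-HRP conjugate.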

Gallus gallus [2] = species on record: Gallus gallus; test: Binding affinity to chicken skeletal muscle tropomyosin within actomyosin protein complex at 125 uM after 1 hr followed by 10 mins irradiation with UVA by SDS-PAGE analysis using coomassie brilliant blue staining; type: tissue-based; conditions: Muscle tissue
Gallus gallus [3] = species on record: Gallus gallus; test: Binding affinity to chicken skeletal muscle tropomyosin within actomyosin protein complex at 125 uM after 1 hr followed by 10 mins irradiation with UVA by Western blot analysis; type: tissue-based; conditions: Muscle tissue; procedure, shortened: as §1
Gallus gallus [4] = species on record: Gallus gallus; test: Binding affinity to chicken skeletal muscle actomyosin at 125 uM after 1 hr followed by 10 mins irradiation with UVA by chemiluminescent method using avidin-horseradish peroxidase conjugate in presence of 1 mM of calcium chloride
Procedure, shortened: (§2)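 Actomyosin (3.9 µg) was incubated with photoaffinity ATP probe for 1 h in 30 mM Tris–HCl (pH 7.2), 5 mM MgCl₂ and 1 mM CaCl₂, with no EGTA. Samples were then irradiated at 360 nm, separated by 10% SDS–PAGE and blotted to PVDF. Labeled bands were detected by chemiluminescence with avidin-HRP conjugate.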

Gallus gallus [5] = species on record: Gallus gallus; test: Binding affinity to chicken skeletal muscle tropomyosin within actomyosin protein complex at 125 uM after 1 hr followed by 10 mins irradiation with UVA by chemiluminescent assay using avidin-horseradish peroxidase conjugate in presence of 1 mM of calcium chloride; procedure, shortened: as §2
Gallus gallus [6] = species on record: Gallus gallus; test: Binding affinity to chicken skeletal muscle actin within actomyosin protein complex at 125 uM after 1 hr followed by 10 mins irradiation with UVA by chemiluminescent method using avidin-horseradish peroxidase conjugate in presence of 1 mM of calcium chloride; procedure, shortened: as §2
Gallus gallus [7] = species on record: Gallus gallus; test: Binding affinity to chicken skeletal muscle myosin within actomyosin protein complex at 125 uM after 1 hr followed by 10 mins irradiation with UVA by chemiluminescent method using avidin-horseradish peroxidase conjugate in presence of 1 mM of calcium chloride; procedure, shortened: as §2

Measured: Activity

Nc1ncnc2c1ncn2[C@@H]1O[C@H](COP(=O)(O)OP(=O)(O)OP(=O)(O)NCc2ccc(C3(C(F)(F)F)N=N3)cc2OCCOCCOCCNC(=O)CCCC[C@@H]2SC[C@@H]3NC(=O)N[C@@H]32)[C@@H](O)[C@H]1O
active: Gallus gallus [1] | Gallus gallus [2]

Nc1ncnc2c1ncn2[C@@H]1O[C@H](COP(=O)(O)OP(=O)(O)OP(=O)(O)NCc2ccc(C3(C(F)(F)F)N=N3)cc2)[C@@H](O)[C@H]1O
active: all assays above
